Data as given in ChEMBL document CHEMBL1127547, “Synthesis and biological activities of a new set of irreversibly acting 2-(4'-isothiocyanatobenzyl)imidazoline analogs in rat thoracic aorta” (J Med Chem, 1994).
Where “and” joins values, the source holds several entries; their conditions need not be identical. Equal values may be shown once.

How the values were obtained:
[1] = organism: Rattus norvegicus; assay: Percent of maximal contractile response to compound in rat thoracic aorta strips in the presence of nifedipine
Method in brief: (§1)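 Aortic strips were pretreated with nifedipine 10^-6 M for 60 min. The stock was 0.01 M in EtOH, diluted in 0.01 M sodium phosphate, pH 7.4. Cumulative analog curves followed, read 35–45 min after each addition. Emax is expressed relative to the compound alone. Mean ± SEM, n = 3–4; paired comparison.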

[2] = organism: Rattus norvegicus; assay: Percent of maximal contractile response to compound with phenoxybenzamine pretreatment on rat thoracic aorta strips
Method in brief: (§2)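 Rat aortic strips (male Sprague-Dawley) were pretreated with phenoxybenzamine 3×10^-6 M for 20 min and washed before cumulative analog curves were run. Responses were taken 20–30 min after each addition. Maximal contraction is expressed relative to 30 μM phenylephrine, obtained before pretreatment. Mean ± SEM, n = 4–7; Student's t test against the untreated control.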

[3] = organism: Rattus norvegicus; assay: Percent of maximal contractile response to compound without phenoxybenzamine pretreatment on rat thoracic aorta strips
Method in brief: (§3)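 Helically cut thoracic aorta strips from male Sprague-Dawley rats (300–450 g) in a 10-mL water-jacketed bath of physiological salt solution. After 1 h equilibration, strips were primed with 10^-8 M phenylephrine, and a phenylephrine curve (10^-9 to 3×10^-5 M) was run. Cumulative analog curves were read 20–30 min after each addition. Emax is given relative to the 30 μM phenylephrine maximum. Mean ± SEM, n = 4–7.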

[4] = organism: Rattus norvegicus; assay: Percent of maximal contractile response to compound in rat thoracic aorta strips; method in brief: as §3
[5] = organism: Rattus norvegicus; assay: Percent of maximal contractile response to compound in rat thoracic aorta strips in the presence of PBZ and CIR
[6] = organism: Rattus norvegicus; assay: Percent of maximal contractile response to compound in rat thoracic aorta strips in the presence of PBZ and IDA
Method in brief: (§4)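 Rat aortic strips were given PBZ for 20 min, then washed out and exposed to idazoxan for 60 min before cumulative analog curves (3×10^-8–10^-4 M). Readings were taken 35–45 min after each addition. Response is expressed as % of the 30 μM phenylephrine maximum. Mean ± SEM, n = 3–4.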

[7] = organism: Rattus norvegicus; assay: Concentration that produces 50% of the maximal response to compound in rat thoracic aorta strips; type: functional; method in brief: as §3
[8] = organism: Rattus norvegicus; assay: Concentration that produces 50% of the maximal response to compound in rat thoracic aorta strips in the presence of PBZ and CIR; type: functional
[9] = organism: Rattus norvegicus; assay: Concentration that produces 50% of the maximal response to compound in rat thoracic aorta strips in the presence of PBZ and IDA; type: functional; method in brief: as §4
[10] = organism: Rattus norvegicus; assay: Concentration that produces 50% of the maximal response to compound in rat thoracic aorta strips in the presence of nifedipine; type: functional; method in brief: as §1
[11] = organism: Rattus norvegicus; assay: Concentration that produces 50% of the maximal response to compound with phenoxybenzamine pretreatment on rat thoracic aorta strips; type: functional; method in brief: as §2
[12] = organism: Rattus norvegicus; assay: Concentration that produces 50% of the maximal response to compound without phenoxybenzamine pretreatment on rat thoracic aorta strips; type: functional; method in brief: as §3
[13] = organism: Rattus norvegicus; assay: Percent of maximal contractile response to compound in rat thoracic aorta strips v
[14] = organism: Rattus norvegicus; assay: Concentration that produces 50% of the maximal response to compound in rat thoracic aorta strips in the presence of PBZ and IDA
[15] = organism: Rattus norvegicus; assay: Percent of maximal contractile response to compound in rat thoracic aorta strips in the presence of calcium deficient buffer
Method in brief: (§5)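 Cumulative analog concentration-response curves were run on rat thoracic aorta strips in calcium-deficient PSS. Responses were read 35–45 min after each addition. Emax is relative to the maximal contraction of the compound alone in normal PSS. Mean ± SEM, n = 3–4; paired t test.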

[16] = organism: Rattus norvegicus; assay: Percent of maximal contractile response to compound in rat thoracic aorta strips in the presence of verapamil
Method in brief: (§6)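 Verapamil was given for 60 min before cumulative analog curves on rat aortic strips; the methods give 10^-5 M and the table footnote gives 10^-6 M. Responses were read 35–45 min after each addition. Emax is relative to the compound's own maximal contraction without verapamil. Mean ± SEM, n = 3–4.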

[17] = organism: Rattus norvegicus; assay: Percent of maximal contractile response to compound in rat thoracic aorta strips presence of PBZ and CIR
[18] = organism: Rattus norvegicus; assay: Percent of maximal contractile response to compound in rat thoracic aorta strips in the presence of PBZ and IDA at 0.1 uM
Method in brief: (§7)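 Strips were exposed to 30 nM PBZ for 20 min, washed out, then held in idazoxan for 1 h: 0.1 μM or 1 μM. Analog-induced contractions were read 20–30 min after addition and expressed against the 30 μM phenylephrine maximum obtained before treatment.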

[19] = organism: Rattus norvegicus; assay: Percent of maximal contractile response to compound in rat thoracic aorta strips in the presence of PBZ and IDA at 1 uM; method in brief: as §7
[20] = organism: Rattus norvegicus; assay: Concentration that produces 50% of the maximal response to compound in rat thoracic aorta strips in the presence of PBZ and IDA at 0.1 uM; type: functional; method in brief: as §7
[21] = organism: Rattus norvegicus; assay: Concentration that produces 50% of the maximal response to compound in rat thoracic aorta strips in the presence of PBZ and IDA at 1 uM; type: functional; method in brief: as §7
[22] = organism: Rattus norvegicus; assay: Concentration that produces 50% of the maximal response to compound in rat thoracic aorta strips in the presence of calcium deficient buffer; type: functional; method in brief: as §5
[23] = organism: Rattus norvegicus; assay: Concentration that produces 50% of the maximal response to compound in rat thoracic aorta strips in the presence of verapamil; type: functional; method in brief: as §6
[24] = Rattus norvegicus, Thoracic aorta, read-out: Emax
[25] = Rattus norvegicus, Thoracic aorta

Row | Structure (SMILES) | Emax [1] [%] | Emax [2] [%] | Emax [3] [%] | Emax [4, 24] [%] | Emax [5] [%] | EC50 [7, 25] [µM] | EC50 [8] [µM] | EC50 [10] [µM] | EC50 [11] [µM] | EC50 [12] [µM] | other results
1 | S=C=Nc1ccc(Cc2ncc[nH]2)cc1 | 35 | 68 | 70 | 100 | 102 | 28.6 | 25.5 | 38.9 | 36 | 31 | Emax [6]: 79%; EC50 [9]: 40.9 µM
2 | S=C=Nc1ccc(CC2=NCCN2)cc1I |  | 28 | 31 |  |  |  |  |  | 58 | 10 | 
3 | O=C(CCl)Nc1ccc(CC2=NCCN2)cc1 |  | 32 | 41 |  |  |  |  |  | 129 | 116 | 
4 | Cc1ccc(CC2=NCCN2)cc1 |  | 5 | 14 |  |  |  |  |  |  | 57 | 
5 | S=C=Nc1ccc(OCC2=NCCN2)cc1 | 11 | 117 | 108 | 100 | 117 | 17.2 | 16.4 | 52.1 | 47 | 69 | Emax [13]: 110%; EC50 [14]: 16.1 µM
6 | O=C(CI)Nc1ccc(CC2=NCCN2)cc1 |  | 13 | 25 |  |  |  |  |  |  | 47 | 
7 | CN(C)CCc1ccc(N=C=S)cc1 | 29 | 113 | 98 | 100 |  | 16.8 |  | 48.5 | 33 | 41 | Emax ([4]; rat, in vitro): 91% and 94%; EC50 [7]: 16.9 µM and 16.3 µM
8 | Nc1ccc(CC2=NCCN2)cc1 |  | 9 | 69 |  |  |  |  |  | 31 | 3 | 
9 | S=C=Nc1ccc(CCC2=NCCN2)cc1 | 21 | 102 | 107 | 100 | 100 | 18.3 | 14.9 | 67 | 29 | 29 | Emax [6]: 114%; EC50 [9]: 18.1 µM
10 | S=C=Nc1ccc(CC2=NCCN2)cc1 | 42 | 100 | 118 | 100 |  |  | 43 | 19.8 | 52 | 48 | Emax [15]: 34%; Emax [16]: 48%; Emax [17]: 94%; Emax ([4]; rat, in vitro): 100%; Emax [18]: 104%; Emax [19]: 105%; EC50 [7]: 45 µM and 5.8 µM; EC50 [20]: 54 µM; EC50 [21]: 54 µM; EC50 [22]: 12.7 µM; EC50 [23]: 21.4 µM
